Assay [1] in a line: inhibitors of TNFa-induced NFkB p65 translocation, primary screen, imaging, HUVEC, MLSMR starter and 10KST1 sets (AID 438;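 active = inhibition above 20% together with a positive visual image hit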;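 note: compound added about 3h40 before a 20 min TNFalpha stimulation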;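 for inhibition: signal is the nuclear over cytoplasmic p65 intensity ratio per well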). As to conditions: HUVEC TNFa-induced p65 nuclear translocation; cell count: measured here: nuclei count (cytotoxicity indicator), at 2.08 µM; inhibition: at 2 µM, stronger effect = higher value, 0% TNFa-plus-vehicle, 100% no-TNFa wells.
Assay [2] is described as follows: inhibitors of mutant huntingtin aggregation, primary screen, imaging, exon1htt(103Q)mCFP cells, high-content imaging (AID 483;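 active = visual image review flags a hit and inhibition of aggregation exceeds 20%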;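 note: compound exposure lasted 3 days before fixation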;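 for nuclei count: percent of the per-plate median nuclei count of sample wells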). The following applies: exon1htt(103Q)mCFP cell line, aggregate imaging, at 2 µM; inhibition of aggregation: stronger effect = higher value; nuclei count: measured here: cell count, toxicity.
Assay [3] in a line: inhibitors of E-selectin induction by TNFa, primary screen, imaging, HUVEC, immunofluorescence, MLSMR starter and 10KST1 sets (AID 487;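 active = visually confirmed hit in the image check and inhibition above 20%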;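 for inhibition: signal is fraction of cell area covered by stained E-selectin grains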;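 for nuclei count: 100% = median nuclei count of all wells on the same plate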). As to conditions: HUVEC TNFalpha-induced E-selectin immunofluorescence imaging, at 2 µM; inhibition: stronger effect = higher value; nuclei count: measured here: cell number, toxicity.
In assay [4] the target is Voltage-gated potassium channel subunit beta-2 (Rattus norvegicus) (UniProt P62483). Put plainly: KvBeta enzyme negative modulators, primary screen, biochemical, NADPH fluorescence (AID 622).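 Note: slope of raw intensity against log time taken from 70 to 1610 s.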 As to conditions: recombinant KvBeta, 4-cyanobenzaldehyde reduction, at 10 µM, stronger effect = higher value.
Sequence of Voltage-gated potassium channel subunit beta-2 (Rattus norvegicus) (P62483 whole entry, looked up): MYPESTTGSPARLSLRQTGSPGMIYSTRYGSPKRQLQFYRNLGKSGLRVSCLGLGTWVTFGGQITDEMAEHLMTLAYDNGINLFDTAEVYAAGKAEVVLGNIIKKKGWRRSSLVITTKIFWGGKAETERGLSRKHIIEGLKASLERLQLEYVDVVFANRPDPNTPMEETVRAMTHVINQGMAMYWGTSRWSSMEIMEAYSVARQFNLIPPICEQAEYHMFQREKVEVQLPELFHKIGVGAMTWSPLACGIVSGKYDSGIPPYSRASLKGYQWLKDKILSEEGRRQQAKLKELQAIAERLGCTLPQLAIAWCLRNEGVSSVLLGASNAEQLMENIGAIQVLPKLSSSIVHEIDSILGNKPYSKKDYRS
Assay [5] shares this target. The experiment in a line: KvBeta positive modulators, primary screen, biochemical, NADPH fluorescence (AID 623;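 active = NADPH fluorescence slope more negative than the mean of all samples by about 3 SD, 99.7% confidence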;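 note: fluorescence intensity change per second fitted from 20 to 320 s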). As to conditions: Recombinant KvBeta, NADPH fluorescence decrease slope, 10 min; at 10 µM; stronger effect = lower value.
The target in assay [6] is Alpha-2C adrenergic receptor (Homo sapiens) (UniProt P18825). The experiment in a line: modulators of alpha2C/GIRK thallium flux, primary screen, cell-based, HEK293 alpha2C/GIRK1/2 (AID 624;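 active = fluorescence slope after compound addition differing from the mean of all screened samples at 99.7% confidence, in either direction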;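 note: slope of fluorescence ratio to pre-addition baseline per second over 15 to 24 s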). As to conditions: thallium flux BTC fluorescence, at 10 µM, actives lie on both sides.
Sequence of Alpha-2C adrenergic receptor (Homo sapiens) (P18825 whole entry, looked up): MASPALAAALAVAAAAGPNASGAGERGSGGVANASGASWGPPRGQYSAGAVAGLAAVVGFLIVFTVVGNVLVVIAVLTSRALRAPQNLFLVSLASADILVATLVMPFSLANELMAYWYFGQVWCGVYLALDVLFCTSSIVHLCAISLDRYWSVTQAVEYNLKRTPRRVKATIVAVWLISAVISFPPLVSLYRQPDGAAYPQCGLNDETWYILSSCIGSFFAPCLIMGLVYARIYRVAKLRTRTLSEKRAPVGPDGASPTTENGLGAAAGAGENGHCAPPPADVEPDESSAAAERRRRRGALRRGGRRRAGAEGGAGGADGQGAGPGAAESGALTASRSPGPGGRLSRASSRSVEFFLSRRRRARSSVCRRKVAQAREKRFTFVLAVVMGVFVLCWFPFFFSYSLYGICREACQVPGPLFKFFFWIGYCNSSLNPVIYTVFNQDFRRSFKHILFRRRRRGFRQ
Assay [7] is described as follows: inhibitors of larval lipid processing in zebrafish, primary screen, whole organism, PED6 fluorescence, gall bladder and intestine (AID 686;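 active = a full or partial loss of lipid-probe fluorescence in the fish gall bladder, intestine or both, judged by eye; inactive = no fluorescence loss, or compound toxic to the fish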;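 note: larvae 5 to 7 days old with five fish per well; signal comes from phospholipase A2 cleavage of quenched PED6 carried via bile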). As to conditions: Zebrafish larvae PED6 lipid processing, fluorescence scoring; screened at 20 µM (by protocol). The method, boiled down: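 System: live zebrafish larvae aged 5-7 days, whole organism; measure: graded gall bladder and intestinal fluorescence inhibition per well; incubation: overnight exposure; reagent: ingested quenched lipid PED6 at 100 nM; signal: By-eye fluorescence microscopy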

The nature of assay [8]: inhibitors of Sendai virus-induced IRF3 signaling, primary screen, TLR/RLR signaling modifier project, cell-based, Sendai virus stimulus, luciferase, 10K MLSCN set (AID 602276;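 active = inhibition at or above 50% at 10 µM; inactive = inhibition below 50%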;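 note: firefly luciferase from ISG56 promoter only with Renilla not read in this screen; 0% = Sendai virus plus DMSO and 100% = medium plus DMSO without virus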). As to conditions: HEK293 RL24 IRF3 luciferase reporter, at 10 µM, stronger effect = higher value. Background: In a reporter assay the amount or activity of a reporter protein is the signal.
A short description of assay [9]: inhibitors of poly I:C-induced TLR3 signaling, primary screen, cell-based, poly I:C stimulus, luciferase, 10K MLSCN set (AID 602277;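 active = inhibition of the reporter signal at or above 50%; inactive = inhibition below 50%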). The following applies: HEK293-TLR3 RL24 IRF3 luciferase reporter, at 10 µM, stronger effect = higher value.

Calls of active or inactive are those of the source.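 Rule for the calls, unless noted: active = fluorescence slope higher than the sample average by over 3 SD (cut at about -0.22 in these data, passing the limit was not always enough); inactive = the rest.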

One may read the inhibition as the drop in the measured response relative to a control, in per cent. Consider `CCCN1Cc2cccc(C(=O)NC3CCCC3)c2C1=O`, for which the cell count in assay [1] turned out to be 653. Moreover, the inhibition in assay [1] is 0.7% (inactive); in [3] it was -62.4% (inactive); in assay [8], 11.8% (inactive); in [9] it was 22.8% (inactive). In [2], the inhibition of aggregation is 14% (inactive). Besides, the nuclei count in assay [2] worked out at 95.2%; in assay [3], 101%. The fluorescence slope in [4] was -0.349 (inactive). Moreover, the NADPH fluorescence slope in assay [5] was -6.1e-05 (inactive). In assay [6], the slope is 0.0059 (inactive). Besides, the outcome in [7] was inactive.
In the case of `Cc1cc(C)n2nc(SCC(=O)N(C)Cc3ccccc3)nc2n1`, the cell count in assay [1] was found to be 407. In addition, the inhibition was 7.4% (inactive) in assay [1], -18.9% (inactive) in [3], -13.5% (inactive) in [8] and -9.42% (inactive) in assay [9]. Besides, the inhibition of aggregation in [2] was -27.8% (inactive). In addition, the nuclei count in assay [2] is 116%; in assay [3], 115%. Besides, in assay [4], the fluorescence slope was -0.435 (inactive). In addition, in assay [5], the NADPH fluorescence slope was -6.2e-06 (inactive). For the same molecule, the slope in [6] was 0.00539 (inactive). Also, in assay [7], the molecule was classed as inactive.
On to `CN(Cc1ccc(-n2cccn2)cc1)C(=O)c1cnn2c1NC(c1ccco1)CC2C(F)(F)F` (stereo not drawn), for which, in assay [1], the cell count is 326. Moreover, the inhibition in assay [1] is 9.3% (inactive); in [3] it was -100% (inactive); in [8], 8.13% (inactive); in assay [9], 5.75% (inactive). Further, the inhibition of aggregation in [2] is -30.3% (inactive). The nuclei count amounted to 115% in assay [2] and 120% in assay [3]. The fluorescence slope in assay [4] was -0.509 (inactive). In addition, the NADPH fluorescence slope in assay [5] is -4e-05 (inactive). In addition, the slope in [6] was 0.00457 (inactive). Besides, in assay [7], the outcome was inactive.
Turning to `O=C(Nc1cc(C(F)(F)F)ccc1N1CCCC1)c1ccc2c(c1)OCO2`, in [1], the cell count turned out to be 215. The inhibition in assay [1] is 6.7% (inactive); in assay [3], -54.9% (inactive); in assay [8], 13% (inactive); in [9], 24.5% (inactive). In addition, in assay [2], the inhibition of aggregation is 16.7% (inactive). In addition, the nuclei count in assay [2] is 84.5%; in assay [3], 103%. Also, the fluorescence slope in assay [4] is -0.461 (inactive). Moreover, in assay [5], the NADPH fluorescence slope was -2e-05 (inactive). In addition, in assay [6], the slope is 0.00354 (inactive). Moreover, in assay [7], the result was inactive.
Regarding `C#CCSc1nc(-c2cccs2)ccc1C#N`, the cell count in assay [1] was found to be 340. Further, the inhibition is -1% (inactive) in [1], -85.2% (inactive) in assay [3], -10.7% (inactive) in assay [8] and 5.18% (inactive) in assay [9]. In assay [2], the inhibition of aggregation is -15% (inactive). Moreover, the values for the nuclei count in assay [2] and in assay [3] were 92.8% and 112%, respectively. In addition, the fluorescence slope in assay [4] was -0.5 (inactive). Further, the NADPH fluorescence slope in assay [5] was 5.7e-06 (inactive). For the same molecule, the slope in assay [6] was 0.00646 (inactive). Also, the molecule was called inactive in assay [7].
In the case of `COC(=O)Nc1sccc1C(=O)Nc1sccc1C(=O)OC`, the cell count in [1] came to 330. Also, the inhibition in [1] was -0.2% (inactive); in assay [3], 17.9% (inactive); in [8] it was 1.3% (inactive); in [9], -4.09% (inactive). In assay [2], the inhibition of aggregation was 23.3% (inactive). In addition, the results for the nuclei count in [2] and in assay [3] were 96.8% and 95.9%, respectively. Also, the fluorescence slope in [4] is -0.431 (inactive). Also, in assay [5], the NADPH fluorescence slope is -3.4e-05 (inactive). Besides, in assay [6], the slope was 0.00336 (inactive). The molecule was called inactive in assay [7].
`Cc1ccc2c(c1C)NC(C(=O)O)C1CC=CC21` (stereo not drawn): in assay [1], the cell count is 371. Besides, the inhibition in assay [1] is 1.6% (inactive); in [3] it was -11.4% (inactive); in assay [8], 13.7% (inactive); in assay [9], 18.5% (inactive). The inhibition of aggregation in [2] was -10.5% (inactive). Besides, the nuclei count in [2] is 77.6%; in assay [3], 114%. Moreover, the fluorescence slope in [4] is -0.373 (inactive). Moreover, the NADPH fluorescence slope in [5] is -2.5e-05 (inactive). For the same molecule, the slope in [6] is 0.00434 (inactive). The molecule was classed as inactive in assay [7].
On to `COc1cccc(OCc2nnc(SCC(=O)OCc3ccccc3)o2)c1`, for which the cell count in assay [1] worked out at 328. In addition, the inhibition was 3.3% (inactive) in assay [1], -31.4% (inactive) in [3], 10.1% (inactive) in assay [8] and 7.69% (inactive) in assay [9]. Further, the inhibition of aggregation in assay [2] was 1.6% (inactive). The values for the nuclei count in assay [2] and in [3] were 99.2% and 108%, respectively. In addition, in assay [4], the fluorescence slope is -0.267 (inactive). Also, the NADPH fluorescence slope in assay [5] is -4.9e-06 (inactive). Besides, in [6], the slope is 0.00652 (inactive). The call in assay [7] was inactive.
With `CC(C)(C)c1ccc(C(=O)N2CCC(C(=O)NCc3ccncc3)CC2)cc1`, the cell count in [1] worked out at 344. Besides, the inhibition in assay [1] was -5.2% (inactive); in assay [3], -64.8% (inactive); in assay [8] it was -14.5% (inactive); in assay [9], -39% (inactive). In assay [2], the inhibition of aggregation was -12.2% (inactive). The nuclei count in assay [2] amounted to 108%; in assay [3] it was 113%. The fluorescence slope in assay [4] is -0.368 (inactive). The NADPH fluorescence slope in assay [5] is -4.7e-05 (inactive). In addition, the slope in [6] is 0.00471 (inactive). Moreover, in assay [7], the result was inactive.
Take `COC(=O)c1[nH]c2ccc(C)cc2c1NC(=O)CN1CCN(C(=O)c2ccccc2)CC1`: the cell count in assay [1] amounted to 330. The inhibition in [1] was -4% (inactive); in assay [3] it was -26.1% (inactive); in assay [8], 18.9% (inactive); in assay [9], 14.6% (inactive). Also, the inhibition of aggregation in assay [2] was 3% (inactive). Besides, the values for the nuclei count in assay [2] and in [3] were 99.5% and 102%, respectively. In assay [4], the fluorescence slope was -0.306 (inactive). The NADPH fluorescence slope in [5] is -3.3e-05 (inactive). Moreover, the slope in assay [6] was 0.00437 (inactive). Moreover, in assay [7], the molecule was classed as inactive.
Take `COC(=O)CSc1nnc(CSc2nc(C)cc(C)n2)n1Cc1ccco1`: the cell count in assay [1] is 567. In addition, the inhibition in assay [1] was 5.2% (inactive); in assay [3], -50.8% (inactive); in [8], 1.21% (inactive); in [9], 3.66% (inactive). Besides, in [2], the inhibition of aggregation is -0.5% (inactive). For the same molecule, the nuclei count in [2] is 99.8%; in assay [3], 135%. Besides, the fluorescence slope in assay [4] is -0.404 (inactive). In addition, the NADPH fluorescence slope in assay [5] is -2.4e-05 (inactive). Also, the slope in assay [6] is 0.00459 (inactive). The molecule was classed as inactive in [7].
Regarding `CC(=O)c1ccc(N2CCN(C(=O)c3cc(C)on3)CC2)cc1`, the cell count in assay [1] turned out to be 319. The inhibition in assay [1] was 0% (inactive); in [3], 40.6% (inactive); in [8], 2.68% (inactive); in assay [9], -0.354% (inactive). Besides, the inhibition of aggregation in [2] is 18.7% (inactive). Moreover, the figures for the nuclei count in [2] and in assay [3] were 102% and 80.7%, respectively. Further, the fluorescence slope in assay [4] is -0.465 (inactive). The NADPH fluorescence slope in assay [5] is -4.5e-05 (inactive). Moreover, the slope in assay [6] is 0.00513 (inactive). The molecule was called inactive in assay [7].
Consider `CC(C)(C)NC(=O)CN(Cc1cccs1)C(=O)c1csnn1`, for which the cell count in [1] came out at 570. Further, the inhibition in assay [1] was 12.9% (inactive); in assay [3], 20.6% (inactive); in assay [8] it was 11.9% (inactive); in assay [9], 16.1% (inactive). In addition, the inhibition of aggregation in assay [2] is 34.6% (active). Besides, the nuclei count was 85% in assay [2] and 89.9% in [3]. The fluorescence slope in assay [4] is -0.431 (inactive). Also, the NADPH fluorescence slope in assay [5] is -4.2e-05 (inactive). Moreover, the slope in assay [6] is 0.00455 (inactive). For the same molecule, the call in assay [7] was inactive.
Turning to `CN/C=C1\C(=O)C(C)(C)Oc2ccc3ccc(=O)oc3c21`, the cell count in assay [1] is 544. The inhibition was -12.4% (inactive) in [1], -38.4% (inactive) in assay [3], 8.59% (inactive) in [8] and 8.49% (inactive) in assay [9]. Further, in assay [2], the inhibition of aggregation was -24.8% (inactive). The nuclei count in assay [2] came to 101%; in [3], 129%. In assay [4], the fluorescence slope was -0.384 (inactive). For the same molecule, the NADPH fluorescence slope in assay [5] was -2.1e-05 (inactive). Also, the slope in assay [6] was 0.00506 (inactive). For the same molecule, in assay [7], the molecule was classed as inactive.

These data come from PubChem BioAssay.
